Source: ChEMBL document CHEMBL1154862, “Synthesis of potent BACE-1 inhibitors incorporating a hydroxyethylene isostere as central core” (Eur J Med Chem, 2010)
pIC50: −log10 of the molar value.

Molecular target: T1, Beta-secretase 1 (Homo sapiens, UniProt P56817)
Test: Inhibition of BACE1 after 30 mins by homogeneous time resolved fluorescence assay

T1 sequence (P56817 whole entry): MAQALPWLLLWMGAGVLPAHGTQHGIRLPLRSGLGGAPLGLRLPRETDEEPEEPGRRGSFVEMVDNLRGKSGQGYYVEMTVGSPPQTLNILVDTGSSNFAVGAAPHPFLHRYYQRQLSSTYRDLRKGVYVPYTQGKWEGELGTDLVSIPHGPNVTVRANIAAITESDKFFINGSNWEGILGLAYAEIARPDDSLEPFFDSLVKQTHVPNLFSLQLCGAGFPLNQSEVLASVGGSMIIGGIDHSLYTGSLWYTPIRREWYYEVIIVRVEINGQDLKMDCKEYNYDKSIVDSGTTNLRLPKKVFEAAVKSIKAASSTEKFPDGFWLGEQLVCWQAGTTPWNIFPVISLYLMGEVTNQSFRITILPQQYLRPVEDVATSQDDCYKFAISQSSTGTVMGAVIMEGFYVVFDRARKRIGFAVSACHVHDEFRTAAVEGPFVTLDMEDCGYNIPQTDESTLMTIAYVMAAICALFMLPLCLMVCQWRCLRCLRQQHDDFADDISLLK

With `CC(C)[C@H](NC(=O)[C@H](C)C[C@H](O)[C@H](COCc1ccccc1)NC(=O)c1cc(C(=O)N[C@H](C)c2ccccc2)cc(N(C)S(C)(=O)=O)c1)C(=O)NCc1ccccc1` as the molecule, how does the pIC50 read?
The pIC50 was 8.44.

With `CC(C)[C@H](NC(=O)[C@@H](C)C[C@H](O)[C@H](COc1cc(F)cc(F)c1)NC(=O)c1cc(C(=O)N[C@H](C)c2ccccc2)cc(N(C)S(C)(=O)=O)c1)C(=O)NCc1ccccc1` as the molecule, how does the pIC50 read?
Its pIC50 is 8.00.

With `C[C@H](C[C@H](O)[C@H](COCc1cc(F)cc(F)c1)NC(=O)c1cc(C(=O)N[C@H](C)c2ccccc2)cc(N(C)S(C)(=O)=O)c1)C(=O)NC1CC1` as the molecule, how does the pIC50 read?
Its pIC50 is < 5.00.

With `CC(C)[C@H](NC(=O)[C@H](C)C[C@H](O)[C@H](COc1cc(F)cc(F)c1)NC(=O)c1cc(C(=O)N[C@H](C)c2ccccc2)cc(N(C)S(C)(=O)=O)c1)C(=O)NCc1ccccc1` as the molecule, how does the pIC50 read?
Its pIC50 is 8.51.

How did the pIC50 turn out when `CSCC[C@H](NC(=O)[C@@H](NC(=O)OC(C)(C)C)C(C)C)C(=O)N[C@@H](COCc1cc(F)cc(F)c1)[C@@H](O)C[C@@H](C)C(=O)N[C@H](C(=O)NCc1ccccc1)C(C)C` was run?
Its pIC50 is 5.00.

`CNC(=O)c1cc(C(=O)N[C@@H](COCc2cc(F)cc(F)c2)[C@@H](O)C[C@@H](C)C(=O)N[C@H](C(=O)NCc2ccccc2)C(C)C)cc(N(C)S(C)(=O)=O)c1` was tested. Which pIC50 did it give?
The pIC50 was 5.90.

Molecular target: T1, Beta-secretase 1
Test: Inhibition of human BACE1 in HEK293 cells stably co-transfected with mutant APP(swAPP751) assessed as Amyloid beta 1-40 level after 24 hrs by ELISA
Assay type: cell-based
Summary of the method: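 HEK-293 cells stably expressing Swedish mutant APP (swAPP751), grown in DMEM with 10% FCS, penicillin/streptomycin and 200 µg/mL hygromycin at 37 °C, 5% CO2. Seeded 2 × 10^4 cells/well, settled overnight, washed once with fresh medium, then inhibitor added (DMSO at most 1% final). Medium collected after 24 h; secreted Aβ1–40 measured by ELISA.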

How did the pIC50 turn out when `CC(C)[C@H](NC(=O)[C@H](C)C[C@H](O)[C@H](COCc1ccccc1)NC(=O)c1cc(C(=O)N[C@H](C)c2ccccc2)cc(N(C)S(C)(=O)=O)c1)C(=O)NCc1ccccc1` was run?
Its pIC50 is 6.00.

`CC(C)[C@H](NC(=O)[C@@H](C)C[C@H](O)[C@H](COc1cc(F)cc(F)c1)NC(=O)c1cc(C(=O)N[C@H](C)c2ccccc2)cc(N(C)S(C)(=O)=O)c1)C(=O)NCc1ccccc1` was tested. Which pIC50 did it give?
Its pIC50 is 6.47.

`CC(C)[C@H](NC(=O)[C@H](C)C[C@H](O)[C@H](COCc1cc(F)cc(F)c1)NC(=O)c1cc(C(=O)N[C@H](C)c2ccccc2)cc(N(C)S(C)(=O)=O)c1)C(=O)NCc1ccccc1` was tested. Which pIC50 did it give?
Its pIC50 is 5.35.

`CC(C)[C@H](NC(=O)[C@H](C)C[C@H](O)[C@H](COc1cc(F)cc(F)c1)NC(=O)c1cc(C(=O)N[C@H](C)c2ccccc2)cc(N(C)S(C)(=O)=O)c1)C(=O)NCc1ccccc1` was tested. Which pIC50 did it give?
The pIC50 was 6.80.

Molecular target: Cathepsin D (Homo sapiens, UniProt P07339)
Sequence (P07339 65-162 limits assumed): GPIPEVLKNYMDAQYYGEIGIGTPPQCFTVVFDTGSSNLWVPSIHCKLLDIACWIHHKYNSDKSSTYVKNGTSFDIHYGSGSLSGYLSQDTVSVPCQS
Sequence (P07339 169-412 limits assumed): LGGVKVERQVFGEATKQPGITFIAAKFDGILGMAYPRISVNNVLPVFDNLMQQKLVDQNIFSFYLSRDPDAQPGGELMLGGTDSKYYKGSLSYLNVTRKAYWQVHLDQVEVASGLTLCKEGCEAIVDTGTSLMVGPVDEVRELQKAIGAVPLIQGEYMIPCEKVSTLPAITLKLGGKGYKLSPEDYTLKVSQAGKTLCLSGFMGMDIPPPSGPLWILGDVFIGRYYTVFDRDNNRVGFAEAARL
Test: Inhibition of human liver cathepsin D after 20 mins by homogeneous time resolved fluorescence assay

With `CC(C)[C@H](NC(=O)[C@H](C)C[C@H](O)[C@H](COCc1ccccc1)NC(=O)c1cc(C(=O)N[C@H](C)c2ccccc2)cc(N(C)S(C)(=O)=O)c1)C(=O)NCc1ccccc1` as the molecule, how does the pIC50 read?
Its pIC50 is 7.39.

With `CC(C)[C@H](NC(=O)[C@@H](C)C[C@H](O)[C@H](COc1cc(F)cc(F)c1)NC(=O)c1cc(C(=O)N[C@H](C)c2ccccc2)cc(N(C)S(C)(=O)=O)c1)C(=O)NCc1ccccc1` as the molecule, how does the pIC50 read?
The pIC50 was 6.92.

`C[C@H](C[C@H](O)[C@H](COCc1cc(F)cc(F)c1)NC(=O)c1cc(C(=O)N[C@H](C)c2ccccc2)cc(N(C)S(C)(=O)=O)c1)C(=O)NC1CC1` was tested. Which pIC50 did it give?
The pIC50 was < 5.30.

With `CC(C)[C@H](NC(=O)[C@H](C)C[C@H](O)[C@H](COCc1cc(F)cc(F)c1)NC(=O)c1cc(C(=O)N[C@H](C)c2ccccc2)cc(N(C)S(C)(=O)=O)c1)C(=O)NCc1ccccc1` as the molecule, how does the pIC50 read?
Its pIC50 is 6.68.

How did the pIC50 turn out when `CC(C)[C@H](NC(=O)[C@H](C)C[C@H](O)[C@H](COc1cc(F)cc(F)c1)NC(=O)c1cc(C(=O)N[C@H](C)c2ccccc2)cc(N(C)S(C)(=O)=O)c1)C(=O)NCc1ccccc1` was run?
Its pIC50 is 7.23.

With `CSCC[C@H](NC(=O)[C@@H](NC(=O)OC(C)(C)C)C(C)C)C(=O)N[C@@H](COCc1cc(F)cc(F)c1)[C@@H](O)C[C@@H](C)C(=O)N[C@H](C(=O)NCc1ccccc1)C(C)C` as the molecule, how does the pIC50 read?
Its pIC50 is 9.20.

With `CNC(=O)c1cc(C(=O)N[C@@H](COCc2cc(F)cc(F)c2)[C@@H](O)C[C@@H](C)C(=O)N[C@H](C(=O)NCc2ccccc2)C(C)C)cc(N(C)S(C)(=O)=O)c1` as the molecule, how does the pIC50 read?
Its pIC50 is < 5.30.
